# Laboratory results: paper PMC4012894 (Journal of the American Chemical Society, 2014)
# Tests used:
# [1] = target: T1, PikCD50N-RhFRED (Streptomyces venezuelae, UniProt O87605, D50N); experiment: Spectroscopic equilibrium substrate binding assay, PikCD50N-RhFRED
# T1 sequence (O87605 1-416 D50N): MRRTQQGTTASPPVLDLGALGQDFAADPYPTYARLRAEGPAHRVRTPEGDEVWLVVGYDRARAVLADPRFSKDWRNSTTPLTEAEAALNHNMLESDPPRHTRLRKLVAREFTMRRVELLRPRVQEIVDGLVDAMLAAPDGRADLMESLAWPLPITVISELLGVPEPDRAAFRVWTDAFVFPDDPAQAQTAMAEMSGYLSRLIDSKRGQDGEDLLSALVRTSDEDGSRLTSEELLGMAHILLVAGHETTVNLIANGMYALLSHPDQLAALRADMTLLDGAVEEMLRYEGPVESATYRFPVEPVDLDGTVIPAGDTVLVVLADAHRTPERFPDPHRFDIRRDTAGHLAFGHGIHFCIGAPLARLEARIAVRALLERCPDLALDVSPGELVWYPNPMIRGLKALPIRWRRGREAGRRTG
# T1 sequence (Q8KU27 445-773 partner): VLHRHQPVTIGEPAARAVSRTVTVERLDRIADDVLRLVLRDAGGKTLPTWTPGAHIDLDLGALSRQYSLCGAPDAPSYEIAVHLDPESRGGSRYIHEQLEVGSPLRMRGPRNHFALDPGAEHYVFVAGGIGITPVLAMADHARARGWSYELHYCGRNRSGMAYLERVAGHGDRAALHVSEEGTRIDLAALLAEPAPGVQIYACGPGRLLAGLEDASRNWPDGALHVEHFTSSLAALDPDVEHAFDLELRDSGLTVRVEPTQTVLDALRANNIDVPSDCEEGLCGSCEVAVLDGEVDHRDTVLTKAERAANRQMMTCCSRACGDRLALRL
# [2] = target: T2, PikCD50NH238A (Streptomyces venezuelae, UniProt O87605, D50N/H238A); experiment: Spectroscopic equilibrium substrate binding assay, PikCD50NH238A mutant
# T2 sequence (O87605 1-416 D50N/H238A): T1 sequence (O87605 1-416 D50N)
# T2 sequence (Q8KU27 445-773 partner): T1 sequence (Q8KU27 445-773 partner)
# [3] = system: PikCD50N/H238A-RhFRED; experiment: Total turnover number; format: biochemical; conditions: PikCD50N/H238A-RhFRED double mutant
# Method in brief: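 Double mutant made by adding H238A to the PikCD50N-RhFRED fusion, to probe the H238 H-bond to the anchoring-group carbonyl. TTN is expressed relative to moles of enzyme.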
# [4] = target: T1, PikCD50N-RhFRED; experiment: PikCD50N-RhFRED analytical-scale enzymatic reactions; format: biochemical; conditions: for hydroxylation by PikCD50N-RhFRED (result in words): 0.5 mol % enzyme (5 μM enzyme, 1 mM substrate); for preferred site of hydroxylation (regioselectivity in words): PikCD50N-RhFRED
Compound,Kd [1] [µM],Kd [2] [µM],TTN D50NH238A [3],hydroxylation by PikCD50N-RhFRED (result in words) [4],preferred site of hydroxylation (regioselectivity in words) [4]
CC[C@H]1OC(=O)[C@H](C)[C@@H](OC(=O)CCN(C)C)[C@@H](C)C[C@@H](C)C(=O)/C=C/[C@H]1C [8b],81 ± 15,161 ± 25,870 ± 38,–,–
CC[C@H]1OC(=O)[C@H](C)[C@@H](OC(=O)c2ccc(CN(C)C)cc2)[C@@H](C)C[C@@H](C)C(=O)/C=C/[C@H]1C [16a],–,–,816 ± 33,converted to monohydroxylated products,highly regioselective allylic hydroxylation at C-10
CC[C@H]1OC(=O)[C@H](C)[C@@H](OC(=O)c2cccc(CN(C)C)c2)[C@@H](C)C[C@@H](C)C(=O)/C=C/[C@H]1C [16b],–,–,922 ± 35,converted to monohydroxylated products,highly regioselective allylic hydroxylation at C-10
CC[C@H]1OC(=O)[C@H](C)[C@@H](OC(=O)c2ccccc2CN(C)C)[C@@H](C)C[C@@H](C)C(=O)/C=C/[C@H]1C [compound 14],–,–,491 ± 26,converted to monohydroxylated products,favor C-12 hydroxylation
CC[C@H]1OC(=O)[C@H](C)[C@@H](OC(=O)CCCN(C)C)[C@@H](C)C[C@@H](C)C(=O)/C=C/[C@H]1C [compound 10],123 ± 14,168 ± 19,853 ± 38,–,–
CC[C@H]1OC(=O)[C@H](C)[C@@H](OC(=O)[C@@H]2CCCN2C)[C@@H](C)C[C@@H](C)C(=O)/C=C/[C@H]1C [12b],28 ± 5.4,21 ± 0.7,538 ± 20,–,preferential C-10 hydroxylation
CC[C@H]1OC(=O)[C@H](C)[C@@H](OC(=O)[C@H]2CCCN2C)[C@@H](C)C[C@@H](C)C(=O)/C=C/[C@H]1C [12a],47 ± 3,19 ± 1.3,542 ± 30,–,preferential C-10 hydroxylation
